The record followed here is PubChem BioAssay AID493082 (Broad Institute, 2011).

Results filed as inconclusive are left out. The source made the active and inactive calls.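 The calls were made as follows: active = compounds whose fitted half-maximal growth inhibition concentration is at most ten times the top valid dose; inconclusive = flat curve with 30 to 70% inhibition, or poor fit; inactive = the rest.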

In assay [1] the test system is C. albicans CaCi-8 + fluconazole, Alamar Blue growth, 48 h. Briefly: growth inhibition of drug-resistant Candida albicans, dose response, Alamar Blue, 48 h, dry powder (AID 493082). Summed up:
(§1)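 Assay system – C. albicans CaCi-8, fluconazole-resistant clinical isolate · Medium – RPMI 1640 defined medium, MOPS, glucose, uridine · Also added – fluconazole 8 µg/mL · Schedule – 48 h static 37 °C compound exposure, 2 h Alamar Blue · Signal – Alamar Blue fluorescence, excitation 544 nm, emission 590 nm · Read-out – fungal growth or viability, lower signal indicating inhibition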

Assay in assay [2]: as above
Particulars: C. albicans CaCi-8 + fluconazole, Alamar Blue growth, 48 h; at 26 µM (top of the series). The gist of the method: as §1
For orientation: Alamar Blue is a resazurin reagent that responds to reducing activity.

Broadly, the AC50 is the midpoint of the concentration-response curve, whichever way the signal moves. For the compound `COC(=O)Cn1nc(-c2ccccc2C)c2ccccc21`, the concentration at half-maximal activity (AC50) in assay [1] is 8.07 µM.

Regarding `CCN(CC)C(=O)Cn1c2ccc(F)cc2c2nc3n(c(=O)c21)CCS3`, the activity change, negative = inhibition in assay [2] is 24.6% (inactive).

Regarding `COC(=O)Cn1nc(-c2ccc(F)cc2)c2ccccc21`, the AC50 in assay [1] was 16.1 µM.

Turning to `COC(=O)Cn1c(-c2ccccc2)nc2ccccc21`, in assay [1], the AC50 is 16.7 µM.

For the compound `O=C1OCCC1n1nc(-c2ccccc2)c2ccccc21` (centres undefined), the activity change, negative = inhibition in assay [2] is -19.7% (inactive).

Take `COC(=O)Cn1nc(-c2ccc(C#N)cc2)c2ccccc21`: in assay [1], the AC50 was 20 µM.

On to `COC(=O)Cn1nc(-c2ccccc2)c2ccc(C(F)(F)F)cc21`, for which the activity change, negative = inhibition in assay [2] is -34.9% (inactive).

In the case of `O=C(Cn1nc(-c2ccccc2)c2ccccc21)OC1CCC1`, the activity change, negative = inhibition in assay [2] was -21.3% (inactive).

`O=C(Cn1c2ccc(F)cc2c2nc3n(c(=O)c21)CCS3)N1CCCCC1`: in assay [2], the activity change, negative = inhibition was 12.2% (inactive).

`CCCCn1nc(-c2ccccc2)c2ccccc21`: in assay [2], the activity change, negative = inhibition was 19.1% (inactive).

For the compound `O=C(Cn1c2ccccc2c2ccncc21)N1CCCCC1`, the activity change, negative = inhibition in assay [2] is -24.1% (inactive).

On to `COC(=O)Cn1nc(I)c2ccccc21`, for which the AC50 in assay [1] was 18.8 µM.

`COC(=O)C(C)(C)n1nc(-c2ccccc2)c2ccccc21`: in assay [2], the activity change, negative = inhibition was -6.76% (inactive).

Take `CCN(CC)C(=O)Cn1c2ccccc2c2nc3n(c(=O)c21)CCS3`: the half-maximal activity concentration (AC50) in assay [1] is 10 µM.

In the case of `O=C(Cn1c2ccc(F)cc2c2nc3n(c(=O)c21)CCS3)N1CCCC1`, the half-maximal activity concentration (AC50) in assay [1] was 0.907 µM.

As to `O=C(O)Cn1nc(-c2ccccc2)c2ccccc21`, in assay [2], the activity change, negative = inhibition is -8.51% (inactive).

Consider `COC(=O)Cn1nc(-c2cccc(F)c2)c2ccccc21`, for which the AC50 in assay [1] was 14 µM.

For `O=C(Cn1c2ccccc2c2nc3n(c(=O)c21)CCS3)N1CCCCC1`, the AC50 in assay [1] is 4.91 µM.

For `O=C(Cn1c2ccccc2c2nc3n(c(=O)c21)CCS3)N1CCOCC1`, in assay [1], the half-maximal activity concentration (AC50) was 7.67 µM.

In the case of `CC1CCN(C(=O)Cn2c3ccccc3c3nc4n(c(=O)c32)CCS4)CC1`, the concentration at half-maximal activity (AC50) in assay [1] is 2.06 µM.

For the compound `O=C(Cn1c2ccc(F)cc2c2nc3n(c(=O)c21)CCS3)N1CCCCCC1`, the activity change, negative = inhibition in assay [2] was 3.17% (inactive).

As to `COC(=O)Cn1nc(-c2ccccc2)c2ccccc21`, in assay [1], the AC50 is 2.33 µM.

Turning to `O=C(Cn1c2ccccc2c2nc3n(c(=O)c21)CCS3)N1CCCC1`, the half-maximal activity concentration (AC50) in assay [1] was 3.83 µM.

Consider `COC(=O)Cn1nc(-c2ccccc2)c2cccc(C(F)(F)F)c21`, for which the activity change, negative = inhibition in assay [2] is -12% (inactive).
